Test results taken from ChEMBL document CHEMBL1143703, “Linear TMC-95-based proteasome inhibitors” (J Med Chem, 2007).
pKi: −log10 of the molar value. Residues, ends and D or L forms follow the SMILES beside them. *: point of attachment. Cbz = O=C(OCc1ccccc1)*; Boc = CC(C)(C)OC(=O)*; NHBn = c1ccc(CN*)cc1; NHPh = c1ccc(N*)cc1; Bn = c1ccc(C*)cc1

Experiments:
Oryctolagus cuniculus [1] = species: Oryctolagus cuniculus; assay: Inhibition of post acid activity of rabbit reticulocyte 20S proteasome at 100 uM
[2] = Inhibition of post acid activity of rabbit reticulocyte 20S proteasome; parameters: species or system Oryctolagus cuniculus
[3] = Inhibition of chymotrypsin-like activity of rabbit reticulocyte 20S proteasome; parameters: species or system Oryctolagus cuniculus
Oryctolagus cuniculus [4] = species: Oryctolagus cuniculus; assay: Inhibition of chymotrypsin-like activity of rabbit reticulocyte 20S proteasome at 100 uM
Oryctolagus cuniculus [5] = species: Oryctolagus cuniculus; assay: Activation of trypsin-like activity of rabbit reticulocyte 20S proteasome relative to control
How it was run: (§1)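 Trypsin-like site: proteasome exposed to 0.1-100 µM compound, fluorogenic substrate hydrolysis read 1 h at 37 °C in pH 7.5 20 mM Tris, 1 mM DTT, 10% glycerol without SDS; 3% DMSO final. Initial rates relative to untreated control: >100% expressed as activation factor, <100% as inhibition; Ki via Vi/V0 = 1/(1+[I]/Ki(app)) or IC50 = Ki(1+[S]/Km).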

[6] = Inhibition of trypsin-like activity of rabbit reticulocyte 20S proteasome; parameters: species or system Oryctolagus cuniculus; how it was run: as §1

In the case of `CC(C)(C)OC(=O)N[C@@H](Cc1ccc(OCc2ccccc2)cc1)C(=O)NCC(=O)N[C@@H](Cc1c[nH]c2ccccc12)C(=O)O` (Boc-Tyr(Bn)-Gly-Trp-OH), the inhibition (Oryctolagus cuniculus [1]) was less than 20%, the pKi [2] was less than 4.00 and the pKi [3] was less than 4.00. It also gave an inhibition (Oryctolagus cuniculus [4]) of less than 20% and a Fold change (Oryctolagus cuniculus [5]) of 1.8.

Work on `CC(C)(C)OC(=O)NCCCC[C@H](NC(=O)[C@H](Cc1ccc(OCc2ccccc2)cc1)NC(=O)OC(C)(C)C)C(=O)N[C@@H](Cc1c[nH]c2ccccc12)C(=O)Nc1ccc(O)cc1` yielded an inhibition (Oryctolagus cuniculus [1]) of less than 20%, a pKi [2] of less than 4.00 and a pKi [3] of 4.18. It also gave a pKi [6] of less than 4.00.

`COC(=O)[C@@H]1Cc2c[nH]c3c(cccc23)-c2ccc(cc2OCc2ccccc2)C[C@H](NC(=O)OC(C)(C)C)C(=O)N[C@@H](CC(C)C)C(=O)N1` gave an inhibition (Oryctolagus cuniculus [1]) of less than 20%, a pKi [2] of less than 4.00 and a pKi [3] of less than 4.00. The inhibition (Oryctolagus cuniculus [4]) was less than 20% and the Fold change (Oryctolagus cuniculus [5]) was 1.4.

`CNC(=O)[C@@H](Cc1c[nH]c2c(-c3ccc(C[C@H](NC(=O)OC(C)(C)C)C(=O)N[C@H](CC(C)C)C(=O)OC)cc3OCc3ccccc3)cccc12)NC(=O)OCc1ccccc1` gave an inhibition (Oryctolagus cuniculus [1]) of less than 20%, a pKi [2] of less than 4.00 and a pKi [3] of less than 4.00. The inhibition (Oryctolagus cuniculus [4]) was less than 20% and the pKi [6] was 4.16.

In the case of `CCOC(=O)[C@@H](Cc1c[nH]c2c(-c3ccc(C[C@H](NC(=O)OC(C)(C)C)C(=O)N[C@H](CC(C)C)C(=O)OC)cc3OCc3ccccc3)cccc12)NC(=O)OCc1ccccc1`, the inhibition (Oryctolagus cuniculus [1]) was 20%, the pKi [2] was less than 4.00 and the pKi [3] was less than 4.00. It also gave an inhibition (Oryctolagus cuniculus [4]) of less than 20% and a Fold change (Oryctolagus cuniculus [5]) of 1.4.

In the case of `C[C@H](NC(=O)[C@H](Cc1ccc(O)cc1)NC(=O)OC(C)(C)C)C(=O)N[C@@H](Cc1c[nH]c2ccccc12)C(=O)O` (Boc-Tyr-Ala-Trp-OH), the inhibition (Oryctolagus cuniculus [1]) was less than 20%, the pKi [2] was less than 4.00 and the pKi [3] was less than 4.00. For the same compound, the inhibition (Oryctolagus cuniculus [4]) was less than 20% and the Fold change (Oryctolagus cuniculus [5]) was 6.8.

With `NCCCC[C@H](NC(=O)[C@@H](N)Cc1ccc(OCc2ccccc2)cc1)C(=O)N[C@@H](Cc1c[nH]c2ccccc12)C(=O)Nc1ccccc1` (H-Tyr(Bn)-Lys-Trp-NHPh) the inhibition (Oryctolagus cuniculus [1]) was less than 20%, the pKi [2] was less than 4.00 and the pKi [3] was 5.65. For the same compound, the pKi [6] was 5.95.

With `C[C@H](NC(=O)[C@H](Cc1ccc(OCc2ccccc2)cc1)NC(=O)OC(C)(C)C)C(=O)N[C@@H](Cc1c[nH]c2ccccc12)C(=O)NCc1ccccc1` (Boc-Tyr(Bn)-Ala-Trp-NHBn) the pKi [2] was 4.26, the pKi [3] was less than 4.00 and the inhibition (Oryctolagus cuniculus [4]) was less than 20%. The Fold change (Oryctolagus cuniculus [5]) was 1.7.

In the case of `C[C@H](NC(=O)[C@H](Cc1ccc(OCc2ccccc2)cc1)NC(=O)OC(C)(C)C)C(=O)N[C@@H](Cc1c[nH]c2ccccc12)C(=O)O` (Boc-Tyr(Bn)-Ala-Trp-OH), the inhibition (Oryctolagus cuniculus [1]) was less than 20%, the pKi [2] was less than 4.00 and the pKi [3] was less than 4.00. For the same compound, the inhibition (Oryctolagus cuniculus [4]) was less than 20% and the Fold change (Oryctolagus cuniculus [5]) was 1.5.

For `CC(C)C[C@H](NC(=O)[C@@H](N)Cc1ccc(OCc2ccccc2)cc1)C(=O)N[C@@H](Cc1c[nH]c2ccccc12)C(=O)NCCCCN`, the pKi [2] was 4.65, the pKi [3] was 5.43 and the pKi [6] was 6.48.

Compound `COC(=O)[C@H](Cc1c[nH]c2c(Br)cccc12)NC(=O)[C@H](CC(C)C)NC(=O)[C@H](Cc1ccc(OCc2ccccc2)c(I)c1)NC(=O)OC(C)(C)C` has an inhibition (Oryctolagus cuniculus [1]) of less than 20%, a pKi [2] of less than 4.00 and a pKi [3] of less than 4.00. The inhibition (Oryctolagus cuniculus [4]) was less than 20% and the Fold change (Oryctolagus cuniculus [5]) was 2.

In the case of `NCCCC[C@H](NC(=O)[C@@H](N)Cc1ccc(OCc2ccccc2)cc1)C(=O)N[C@@H](Cc1c[nH]c2ccccc12)C(=O)Nc1ccc(O)cc1`, the inhibition (Oryctolagus cuniculus [1]) was less than 20%, the pKi [2] was less than 4.00 and the pKi [3] was 6.07. It also gave a pKi [6] of 6.01.

Compound `CC(C)C[C@H](NC(=O)[C@H](Cc1ccc(OCc2ccccc2)cc1)NC(=O)OC(C)(C)C)C(=O)N[C@@H](Cc1c[nH]c2ccccc12)C(=O)NCCCCNC(=O)OC(C)(C)C` has a pKi [2] of 4.50, a pKi [3] of 4.09 and a Fold change (Oryctolagus cuniculus [5]) of 2.3.

In the case of `NCCCC[C@H](NC(=O)[C@@H](N)Cc1ccc(OCc2ccccc2)cc1)C(=O)N[C@@H](Cc1c[nH]c2ccccc12)C(=O)NCc1ccccc1` (H-Tyr(Bn)-Lys-Trp-NHBn), the inhibition (Oryctolagus cuniculus [1]) was less than 20%, the pKi [2] was less than 4.00 and the pKi [3] was 5.97. For the same compound, the pKi [6] was 6.49.

`CC(C)(C)OC(=O)NCCCC[C@H](NC(=O)[C@H](Cc1ccc(OCc2ccccc2)cc1)NC(=O)OC(C)(C)C)C(=O)N[C@@H](Cc1c[nH]c2ccccc12)C(=O)Nc1ccccc1` (Boc-Tyr(Bn)-Lys(Boc)-Trp-NHPh) gave an inhibition (Oryctolagus cuniculus [1]) of less than 20%, a pKi [2] of less than 4.00 and a pKi [3] of less than 4.00. The inhibition (Oryctolagus cuniculus [4]) was less than 20% and the Fold change (Oryctolagus cuniculus [5]) was 1.6.

Compound `CNC(=O)[C@@H](Cc1c[nH]c2c(-c3ccc(C[C@H](NC(=O)OC(C)(C)C)C(=O)N[C@H](C)C(=O)OC)cc3OCc3ccccc3)cccc12)NC(=O)OCc1ccccc1` has a pKi [2] of less than 4.00, a pKi [3] of less than 4.00 and an inhibition (Oryctolagus cuniculus [4]) of 20%. The pKi [6] was 4.67.

`COC(=O)[C@@H]1Cc2c[nH]c3c(cccc23)-c2ccc(cc2OC)C[C@H](NC(=O)OC(C)(C)C)C(=O)N[C@@H](CC(C)C)C(=O)N1` gave a pKi [2] of less than 4.00, a pKi [3] of less than 4.00 and an inhibition (Oryctolagus cuniculus [4]) of less than 20%. It also gave a Fold change (Oryctolagus cuniculus [5]) of 1.8.

With `C[C@H](NC(=O)[C@@H](N)Cc1ccc(OCc2ccccc2)cc1)C(=O)N[C@@H](Cc1c[nH]c2ccccc12)C(=O)NCc1ccccc1` (H-Tyr(Bn)-Ala-Trp-NHBn) the pKi [2] was less than 4.00, the pKi [3] was 6.32 and the pKi [6] was less than 4.00.

In the case of `CC(C)(C)OC(=O)N[C@@H](Cc1ccc(OCc2ccccc2)cc1)C(=O)NCC(=O)N[C@@H](Cc1c[nH]c2ccccc12)C(=O)NCc1ccccc1` (Boc-Tyr(Bn)-Gly-Trp-NHBn), the pKi [2] was 4.50, the pKi [3] was less than 4.00 and the inhibition (Oryctolagus cuniculus [4]) was less than 20%. For the same compound, the Fold change (Oryctolagus cuniculus [5]) was 1.7.

`COC(=O)[C@H](Cc1c[nH]c2ccccc12)NC(=O)[C@H](C)NC(=O)[C@H](Cc1ccc(OCc2ccccc2)cc1)NC(=O)OC(C)(C)C` (Boc-Tyr(Bn)-Ala-Trp-OMe) gave a pKi [2] of less than 4.00, a pKi [3] of 4.35 and a Fold change (Oryctolagus cuniculus [5]) of 9.8.

Work on `COC(=O)[C@H](Cc1c[nH]c2ccccc12)NC(=O)[C@H](C)NC(=O)[C@H](Cc1ccc(O)cc1)NC(=O)OC(C)(C)C` (Boc-Tyr-Ala-Trp-OMe) yielded a pKi [2] of 5.06, a pKi [3] of 5.04 and a Fold change (Oryctolagus cuniculus [5]) of 6.

`CC(C)(C)OC(=O)N[C@@H](Cc1ccc(O)cc1)C(=O)N[C@@H](CCCNC(=N)N)C(=O)N[C@@H](Cc1c[nH]c2ccccc12)C(=O)NCc1ccccc1` (Boc-Tyr-Arg-Trp-NHBn) showed a pKi [2] of 6.22, a pKi [3] of 5.92 and a pKi [6] of 5.41.

Work on `CC(C)C[C@@H](C=O)NC(=O)[C@H](CC(C)C)NC(=O)[C@H](CC(C)C)NC(=O)OCc1ccccc1` [MG-132] (Cbz-Leu-Leu-Leu-aldehyde) yielded a pKi [2] of 6.17, a pKi [3] of 7.12 and a pKi [6] of 5.35.

Work on `CC(C)C[C@H](NC(=O)[C@H](Cc1ccc(OCc2ccccc2)cc1)NC(=O)OC(C)(C)C)C(=O)N[C@@H](Cc1c[nH]c2ccccc12)C(=O)Nc1ccc(O)cc1` yielded a pKi [2] of 4.02, a pKi [3] of less than 4.00 and an inhibition (Oryctolagus cuniculus [4]) of less than 20%. For the same compound, the Fold change (Oryctolagus cuniculus [5]) was 1.6.

With `CC(C)C[C@H](NC(=O)[C@H](Cc1ccc(OCc2ccccc2)cc1)NC(=O)OC(C)(C)C)C(=O)N[C@@H](Cc1c[nH]c2ccccc12)C(=O)Nc1ccccc1` (Boc-Tyr(Bn)-Leu-Trp-NHPh) the inhibition (Oryctolagus cuniculus [1]) was less than 20%, the pKi [2] was less than 4.00 and the pKi [3] was less than 4.00. It also gave an inhibition (Oryctolagus cuniculus [4]) of less than 20% and a Fold change (Oryctolagus cuniculus [5]) of 1.9.

`CC(C)(C)OC(=O)N[C@@H](Cc1ccc(OCc2ccccc2)cc1)C(=O)N[C@@H](CCCN(C(=N)NC(=O)OCc1ccccc1)C(=O)OCc1ccccc1)C(=O)N[C@@H](Cc1c[nH]c2ccccc12)C(=O)NCc1ccccc1` showed an inhibition (Oryctolagus cuniculus [1]) of less than 20%, a pKi [2] of less than 4.00 and a pKi [3] of less than 4.00. For the same compound, the inhibition (Oryctolagus cuniculus [4]) was less than 20% and the Fold change (Oryctolagus cuniculus [5]) was 1.9.
